Laboratory results: article PMC6424611 (Journal of molecular biology, 2019)
Changes are numbered by the printed parent chain. Names and notes keep the numbering of the source.

B1: WT: full-length wild type RSK1 (1–735) (protein)
chain: MPLAQLKEPWPLMELVPLDPENGQTSGEEAGLQPSKDEGVLKEISITHHVKAGSEKADPSHFELLKVLGQGSFGKVFLVRKVTRPDSGHLYAMKVLKKATLKVRDRVRTKMERDILADVNHPFVVKLHYAFQTEGKLYLILDFLRGGDLFTRLSKEVMFTEEDVKFYLAELALGLDHLHSLGIIYRDLKPENILLDEEGHIKLTDFGLSKEAIDHEKKAYSFCGTVEYMAPEVVNRQGHSHSADWWSYGVLMFEMLTGSLPFQGKDRKETMTLILKAKLGMPQFLSTEAQSLLRALFKRNPANRLGSGPDGAEEIKRHVFYSTIDWNKLYRREIKPPFKPAVAQPDDTFYFDTEFTSRTPKDSPGIPPSAGAHQLFRGFSFVATGLMEDDGKPRAPQAPLHSVVQQLHGKNLVFSDGYVVKETIGVGSYSECKRCVHKATNMEYAVKVIDKSKRDPSEEIEILLRYGQHPNIITLKDVYDDGKHVYLVTELMRGGELLDKILRQKFFSEREASFVLHTIGKTVEYLHSQGVVHRDLKPSNILYVDESGNPECLRICDFGFAKQLRAENGLLMTPCYTANFVAPEVLKRQGYDEGCDIWSLGILLYTMLAGYTPFANGPSDTPEEILTRIGSGKFTLSGGNWNTVSETAKDLVSKMLHVDPHQRLTAKQVLQHPWVTQKDKLPQSQLSHQDLQLVKGAMAATYSALNSSKPTPQLKPIESSILAQRRVRKLPSTTL
modifications: left off: SmBiT, N-terminal, kept
B2: ΔC1: RSK1 with the last C-terminal residue truncated (1–734), no functional PBM (protein)
chain: MPLAQLKEPWPLMELVPLDPENGQTSGEEAGLQPSKDEGVLKEISITHHVKAGSEKADPSHFELLKVLGQGSFGKVFLVRKVTRPDSGHLYAMKVLKKATLKVRDRVRTKMERDILADVNHPFVVKLHYAFQTEGKLYLILDFLRGGDLFTRLSKEVMFTEEDVKFYLAELALGLDHLHSLGIIYRDLKPENILLDEEGHIKLTDFGLSKEAIDHEKKAYSFCGTVEYMAPEVVNRQGHSHSADWWSYGVLMFEMLTGSLPFQGKDRKETMTLILKAKLGMPQFLSTEAQSLLRALFKRNPANRLGSGPDGAEEIKRHVFYSTIDWNKLYRREIKPPFKPAVAQPDDTFYFDTEFTSRTPKDSPGIPPSAGAHQLFRGFSFVATGLMEDDGKPRAPQAPLHSVVQQLHGKNLVFSDGYVVKETIGVGSYSECKRCVHKATNMEYAVKVIDKSKRDPSEEIEILLRYGQHPNIITLKDVYDDGKHVYLVTELMRGGELLDKILRQKFFSEREASFVLHTIGKTVEYLHSQGVVHRDLKPSNILYVDESGNPECLRICDFGFAKQLRAENGLLMTPCYTANFVAPEVLKRQGYDEGCDIWSLGILLYTMLAGYTPFANGPSDTPEEILTRIGSGKFTLSGGNWNTVSETAKDLVSKMLHVDPHQRLTAKQVLQHPWVTQKDKLPQSQLSHQDLQLVKGAMAATYSALNSSKPTPQLKPIESSILAQRRVRKLPSTT
modifications: left off: SmBiT, N-terminal, kept
B3: L714E: RSK1 mutant; eliminates the interaction between ERK and RSK (protein)
chain: B1 chain with L714E
modifications: left off: SmBiT, N-terminal, kept

Tests used:
[1] = tested on: PARD3B; assay: NanoBiT protein-protein interaction assay; assay type: cell-based, human; conditions: PARD3B 1–913, serum-starved HEK293T, n=6, vs WT RSK1
Summary of the method: (§1)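 Full-length RSK1 (N-terminal SmBiT) is paired with an N-terminal LgBiT fusion of the partner: ARHGEF12 isoform 2, GOPC isoform 2, PARD3B 1–913, or SYNJ2BP. Sensors are transiently co-expressed in HEK293T cells, which are serum-starved for 20 h from 4 h post-transfection and assayed with Nano-Glo at 24 h. Steady-state signal is referenced to the wild-type pair. For the EGF response (20 ng/ml, 60 min), signal is normalized to initial luminescence and to unstimulated furimazine decay. At least 6 replicates.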

[2] = tested on: RhoA; assay: G-LISA RhoA activation assay; assay type: cell-based; conditions: RSK1/2 knockout HEK293T, n=4; for serum-stimulated RhoA activity: serum-starved, 20% serum 5 min
[3] = tested on: SYNJ2BP; assay: NanoBiT protein-protein interaction assay; assay type: cell-based, human; conditions: full-length proteins, serum-starved HEK293T, n=6, vs WT RSK1
Summary of the method: as §1

[4] = tested on: MAGI1; assay: NanoBiT protein-protein interaction assay; assay type: cell-based, human; conditions: full-length proteins, serum-starved HEK293T, n=6, vs WT RSK1
Summary of the method: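 Full-length RSK1 (N-terminal SmBiT) is co-expressed with full-length MAGI1–LgBiT in HEK293T cells by FuGene HD transfection, then serum-starved for 20 h in CO2-independent medium. Cells are read with Nano-Glo 24 h post-transfection. Steady-state luminescence of mutant sensors is referenced to the wild-type pair. For the 20 ng/ml EGF response, signal is followed for 60 min and normalized to initial luminescence and to furimazine decay in unstimulated cells. At least 6 biological replicates.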

[5] = tested on: GOPC; assay: NanoBiT protein-protein interaction assay; assay type: cell-based, human; conditions: full-length proteins, serum-starved HEK293T, n=6, vs WT RSK1
Summary of the method: as §1

[6] = tested on: ARHGEF12; assay: NanoBiT protein-protein interaction assay; assay type: cell-based, human; conditions: full-length proteins, serum-starved HEK293T, n=6, vs WT RSK1
Summary of the method: as §1

Molecule	steady-state luminescence of interaction sensor [1]	serum-stimulated RhoA activity [2]	basal RhoA activity ([2]; transfected)	steady-state luminescence of interaction sensor [3]	steady-state luminescence of interaction sensor [4]	steady-state luminescence of interaction sensor [5]	steady-state luminescence of interaction sensor [6]
B1	high luminescence signals	increased RhoA activity	increased level of basal RhoA activity	high luminescence signals	high luminescence signals	high luminescence signals	high luminescence signals
B2	significantly reduced the luminescent signal	only minor increment	–	significantly reduced the luminescent signal	significantly reduced the luminescent signal	significantly reduced the luminescent signal	significantly reduced the luminescent signal
B3	decreased the luminescence outputs	–	–	decreased the luminescence outputs	–	–	–
